# Data taken from ChEMBL document CHEMBL1127479, “Synthesis and structure-activity studies of N,N'-diarylguanidine derivatives. N-(1-naphthyl)-N'-(3-ethylphenyl)-N'-methylguanidine: a new, selective noncompetitive NMDA receptor antagonist” (J Med Chem, 1994).
# pIC50: −log10 of the molar value.
# Target: not listed separately
# Test: Tested in vitro for the concentration required to inhibit specific [3H]DTG radioligand binding to sigma receptor on guinea pig brain membrane
row,pIC50,Structure (SMILES)
1,7.85,CCc1ccccc1NC(=N)Nc1ccccc1CC
2,6.61,CCc1ccc(NC(=N)Nc2ccc(CC)cc2)cc1

# Continued, compound first:
row,Structure (SMILES),pIC50
1,NC(=Nc1ccccc1-c1ccccc1)Nc1ccccc1-c1ccccc1,5.09
2,CC(C)(C)c1ccccc1NC(=N)Nc1ccccc1C(C)(C)C,6.45

# Target: Glutamate NMDA receptor
# Test: In vitro concentration required to inhibit specific [3H]MK-801 radioligand binding to N-methyl-D-aspartate (NMDA) receptor on rat brain membrane
# How it was run: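 Rat brain crude synaptic membranes, thawed, pretreated at 1 mg protein/mL with 0.01% Triton X-100 for 15 min at 37 °C, then washed three times by centrifugation. Filtration stop. IC50 taken from displacement curves or nonlinear least-squares regression.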
row,pIC50,Structure (SMILES)
1,7.06,CN(C(=N)Nc1cccc2ccccc12)c1cccc([N+](=O)[O-])c1
2,5.54,NC(=Nc1cccc2ccccc12)NCc1ccccc1
3,4.90,N=C(Nc1ccc2ccccc2c1)Nc1ccc2ccccc2c1
4,6.72,Cc1cccc(NC(=N)Nc2cccc3ccccc23)c1
5,7.28,CCN(C(=N)N(C)c1cccc2ccccc12)c1cccc2ccccc12
6,5.04,Cc1ccccc1NC(=N)Nc1ccccc1C [DITOLYLGUANIDINE]
7,5.00,N=C(Nc1cccc2ccccc12)N1CCC(c2ccccc2)CC1
8,7.44,CCc1cccc(N(C)C(N)=Nc2cccc3ccccc23)c1
9,6.47,Cc1cccc(NC(=N)Nc2cccc(C)c2)c1
10,6.77,CCc1cccc(NC(=N)Nc2cccc(CC)c2)c1
11,6.09,CCc1ccccc1NC(=N)Nc1ccccc1CC
12,5.55,C/[N+](=C(/[NH-])Nc1cccc([N+](=O)[O-])c1)c1cccc2ccccc12
13,7.19,CN(C(N)=Nc1cccc2ccccc12)c1cccc(N=[N+]=[N-])c1
14,5.68,CN(C(N)=Nc1cccc2ccccc12)c1cccc(N)c1
15,6.68,NC(=Nc1cccc2ccccc12)Nc1ccccc1I
16,5.77,CN(C(N)=Nc1cccc(N=[N+]=[N-])c1)c1cccc2ccccc12
17,7.00,CCc1cccc(N(C)C(=N)N(C)c2cccc3ccccc23)c1
18,6.48,N=C(Nc1cccc2ccccc12)Nc1cccc2ccccc12
19,7.41,CCc1cccc(NC(=N)Nc2cccc3ccccc23)c1
20,6.99,CC(C)c1ccccc1N=C(N)Nc1cccc2ccccc12
21,6.93,CCN(C(N)=Nc1cccc2ccccc12)c1cccc2ccccc12
22,4.99,CCc1ccc(NC(=N)Nc2ccc(CC)cc2)cc1
23,5.00,CN(C(N)=Nc1cccc(N)c1)c1cccc2ccccc12
24,5.70,CCCc1cccc(NC(=N)Nc2cccc(CCC)c2)c1
25,7.16,CN(C(=N)N(C)c1cccc2ccccc12)c1cccc2ccccc12

# Second part, the compound before the results:
row,Structure (SMILES),pIC50
1,Cc1cccc(N=C(N)N(C)c2cccc(C)c2)c1,5.70
2,CC(C)c1cccc(NC(=N)Nc2cccc(C(C)C)c2)c1,6.39
3,CN(C(N)=Nc1cccc2ccccc12)c1ccccc1,5.99
4,CC(C)c1ccc(NC(=N)Nc2ccc(C(C)C)cc2)cc1,4.63
5,COc1cccc(N=C(N)Nc2cccc(OC)c2)c1,6.31
6,NC(=Nc1cccc2ccccc12)N(c1ccccc1)c1cccc2ccccc12,6.32
7,NC(=Nc1ccc(Br)cc1)Nc1ccc(Br)cc1,4.47
8,CCc1cccc(N(C)C(=N)N(CC)c2cccc3ccccc23)c1,7.01
9,NC(=Nc1ccccc1-c1ccccc1)Nc1ccccc1-c1ccccc1,5.00
10,CN(C(=N)N(c1ccccc1)c1cccc2ccccc12)c1cccc2ccccc12,6.33
11,N=C(Nc1cccc2ccccc12)N1CCCCC1,5.00
12,CCc1cccc(N=C(N)N2CCC(c3ccccc3)CC2)c1,5.00
13,N=C(Nc1cccc2c1CCC2)Nc1cccc2c1CCC2,6.30
14,CC(C)c1ccccc1N=C(N)N(C)c1cccc2ccccc12,6.07
15,N=C(Nc1ccccc1)Nc1ccccc1,5.46
16,NC(=Nc1ccccc1I)Nc1ccccc1I,6.64
17,Cc1ccc(N=C(N)Nc2ccc(C)cc2)cc1,4.88
18,CCc1cccc(N(CC)C(N)=Nc2cccc3ccccc23)c1,7.14
19,CCc1cccc(N=C(N)N(C)c2cccc3ccccc23)c1,6.27
20,CC(C)(C)c1ccccc1NC(=N)Nc1ccccc1C(C)(C)C,4.42
21,CC(C)c1ccccc1N=C(N)Nc1ccccc1C(C)C,6.66
22,CN(C(N)=Nc1cccc2ccccc12)c1cccc2ccccc12,6.94
23,NC(=Nc1cccc2ccccc12)N1CCCCCC1,5.00
24,N=C(N1CCc2ccccc21)N1CCc2ccccc21,< 4.00
